Experiment [1] concerns HL-60. Briefly: The compound was tested in vitro for growth inhibition against HL-60(human promyelocytic leukemia) cell line in the dark. The experiment is classed as functional, cell-based.
Experiment [2] is filed under the species Cavia porcellus. Nature of the experiment: The compound was tested for photo antiproliferative activity and ability to induce erythema on guinea pig skin; --- = absent. The experiment is classed as functional, organism-based. In short, it runs like this: (§1)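 Depilated albino guinea pigs (outbred Dunkin-Hartley) given topical ethanol solution on skin, new compounds up to 50 μg cm-2, 5-MOP and 8-MOP at 10 μg cm-2; kept dark 45 min, then treated skin irradiated with 20 kJ m-2 UVA (lamps emitting over 90% at 365 nm); erythema scored after 48 h.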

For experiment [3], the system named is HeLa. Nature of the experiment: The compound was tested in vitro for growth inhibition against HeLa(human cervix adenocarcinoma) cell line in the presence of UVA(ultra violet A irradiated). Type of experiment: functional, cell-based. Particulars: light or radiation study. The method, boiled down:
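HeLa (F-12 with 10% heat-inactivated FCS) seeded 10^5/well for 24 h; medium changed to phenol red-free DMEM with test agent, 1 h later irradiated with UVA 0.793 J cm-2 at 365 nm; drug medium removed, cells kept 24 h in complete F-12; trypan blue viability; IC50 as 50% cell-number reduction versus control.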

The subject of experiment [4] is HeLa. Briefly: The compound was tested in vitro for growth inhibition against HeLa(human cervix adenocarcinoma) cell line in the dark. The experiment is classed as functional, cell-based.
Experiment [5] concerns HL-60. Nature of the experiment: The compound was tested in vitro for growth inhibition against HL-60(human promyelocytic leukemia) cell line in the presence of UVA(ultra violet A irradiated). The experiment is classed as functional, cell-based. Particulars: HL-60, light or radiation study.
For experiment [6], the species on record is Cavia porcellus. Nature of the experiment: The compound was tested for photo antiproliferative activity and ability to induce erythema on guinea pig skin; +-- = mild. The experiment is classed as functional, organism-based. The method, boiled down:
as §1

Experiment [7] has as its system Cavia porcellus. Briefly: The compound was tested for photo antiproliferative activity and ability to induce erythema on guinea pig skin; +++ = strong (without edema). Type of experiment: functional, organism-based. The method, boiled down:
as §1

SMILES strings stand for the structures. Activity calls are given as the source filed them. The calls are words filed in the database; no cut-off is given here.

As usually defined, the IC50 is the concentration needed to halve the response being measured. For the compound `Cc1cc(=O)oc2cc3oc4c(c3c(O)c12)CCCC4`, the IC50 in experiment [1] was more than 20 µM; in experiment [3], more than 20 µM; in experiment [4], more than 20 µM; in experiment [5] it was 7.3 µM. For the same compound, in experiment [2], the Formation of erythema result was “inactive”.
Consider `COc1c2c(C)cc(=O)oc2cc2oc3c(c12)CCCC3`, for which the IC50 in experiment [1] was more than 20 µM; in experiment [3] it was 4.6 µM; in experiment [4] it was more than 20 µM; in experiment [5] it was 4.9 µM. In experiment [2], the Formation of erythema result is “inactive”.
Regarding `COc1c2oc(=O)cc(C)c2cc2c3c(oc12)CCCC3`, the IC50 is more than 20 µM in experiment [1], more than 20 µM in experiment [3], more than 20 µM in experiment [4] and 3.5 µM in experiment [5]. Also, in experiment [2], the Formation of erythema result was “inactive”.
Consider `Cc1cc(=O)oc2c(O)c3oc4c(c3cc12)CCCC4`, for which the IC50 in experiment [1], in experiment [3], in experiment [4] and in experiment [5] was more than 20 µM each time. In addition, the Formation of erythema result in experiment [2] was “inactive”.
For the compound `COc1c2c(C)cc(=O)oc2cc2oc3ccccc3c12`, the IC50 in experiment [1] was more than 20 µM; in experiment [3] it was more than 20 µM; in experiment [4], more than 20 µM; in experiment [5] it was 4.5 µM. For the same compound, in experiment [2], the Formation of erythema entry is “inactive”.
Turning to `Cc1cc(=O)oc2cc3oc4ccccc4c3c(OCCCN(C)C)c12`, the IC50 was 9.2 µM in experiment [1], 2.8 µM in experiment [3], more than 20 µM in experiment [4] and 0.73 µM in experiment [5]. Besides, the Formation of erythema entry in experiment [2] is “inactive”.
On the same counts, the results for `Cc1cc(=O)oc2c(O)c3oc4ccccc4c3cc12` are more than 20 µM, more than 20 µM, more than 20 µM, more than 20 µM and “inactive”.
With `Cc1cc(=O)oc2cc3oc4c(c3c(OCCCN(C)C)c12)CCCC4`, the IC50 in experiment [1] was 13.8 µM; in experiment [3] it was 3.7 µM; in experiment [4], more than 20 µM; in experiment [5], 3.4 µM. Also, the Formation of erythema result in experiment [6] is “+--”.
Consider `Cc1cc(=O)oc2c(OCCCN(C)C)c3oc4c(c3cc12)CCCC4`, for which the IC50 in experiment [1] was 12.4 µM; in experiment [3], 1.2 µM; in experiment [4], more than 20 µM; in experiment [5] it was 0.6 µM. The Formation of erythema result in experiment [7] is “strong (without edema)”.
Consider `COc1c2occc2cc2ccc(=O)oc12` [METHOXSALEN], for which the IC50 is more than 20 µM in experiment [1], 10 µM in experiment [3], more than 20 µM in experiment [4] and 5.4 µM in experiment [5]. The Formation of erythema entry in experiment [7] is “Active”.
Turning to `Cc1cc(=O)oc2cc3oc4ccccc4c3c(O)c12`, the IC50 in experiment [1], in experiment [3], in experiment [4] and in experiment [5] was more than 20 µM in each case. Also, the Formation of erythema entry in experiment [2] is “inactive”.
In the case of `Cc1cc(=O)oc2c(OCCCN(C)C)c3oc4ccccc4c3cc12`, the IC50 turned out to be 4.2 µM in experiment [1], 0.08 µM in experiment [3], 9.6 µM in experiment [4] and 0.6 µM in experiment [5]. Also, the Formation of erythema result in experiment [2] was “inactive”.
As to `COc1c2ccoc2cc2oc(=O)ccc12` [BERGAPTEN], the IC50 in experiment [1] is more than 20 µM; in experiment [3] it was 16.3 µM; in experiment [4], more than 20 µM; in experiment [5], 3.35 µM. Besides, in experiment [7], the Formation of erythema entry is “Active”.
For `COc1c2oc(=O)cc(C)c2cc2c1oc1ccccc12`, the IC50 in experiment [1] was more than 20 µM; in experiment [3] it was more than 20 µM; in experiment [4], more than 20 µM; in experiment [5], 6.4 µM. Moreover, the Formation of erythema result in experiment [2] is “inactive”.

Values taken from ChEMBL document CHEMBL1132689, “New tetracyclic analogues of photochemotherapeutic drugs 5-MOP and 8-MOP: synthesis, DNA interaction, and antiproliferative activity” (J Med Chem, 1999).
